Screens deposited in PubChem BioAssay by The Scripps Research Institute Molecular Screening Center.
OX1R antag-1: blocks the human orexin 1 receptor; CHO/OX1R cells, Fluo-8 calcium fluorescence, orexin A; inhibition, % at 5 µM; 330,000 compounds, 0.43% hits; AID 434989;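 active means inhibition above its plate's threshold, mean inhibition of all tested compounds on the plate plus 3 SD, cut at about 37% in these data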
OX1R antag-2: antagonists of human orexin 1 receptor (OX1R); O43613; OX1R-expressing cells, FRET antagonist read-out; inhibition, % at 6.6 µM; 330,000 compounds, 1.8% hits; in the data active means inhibition mostly above about 38%, no sharp cut-off; inactive means mostly below about 40%
TAAR1 antagonist: antagonists of human TAAR1; Q96RJ0; AID 624466; 360,000 compounds, 1.5% hits; CHO RD-HGA16 TAAR1, Fluo-8 calcium fluorescence, antagonist; inhibition, % at 3 µM;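 active means inhibition above a per-plate cutoff, the mean inhibition of test compounds on that plate plus 3 SD, cut at about 49% in these data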
Target sequence (Q96RJ0 whole entry, looked up): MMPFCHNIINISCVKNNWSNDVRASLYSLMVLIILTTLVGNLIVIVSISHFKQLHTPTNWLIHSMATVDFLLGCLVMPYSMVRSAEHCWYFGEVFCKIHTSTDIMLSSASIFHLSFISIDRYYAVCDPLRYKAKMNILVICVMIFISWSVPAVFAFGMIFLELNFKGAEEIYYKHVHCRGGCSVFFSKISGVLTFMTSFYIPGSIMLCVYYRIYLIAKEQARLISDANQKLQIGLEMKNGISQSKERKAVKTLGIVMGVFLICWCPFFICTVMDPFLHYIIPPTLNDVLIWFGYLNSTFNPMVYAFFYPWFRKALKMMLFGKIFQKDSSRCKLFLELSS
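Test system – hTAAR1-expressing CHO RD-HGA16 cells, Gα16-coupled · Also added – β-PEA at EC80 concentration, post-compound challenge · Compound – 3 µM, single point · Incubation – dye loading 75 min at 37 °C, then 30 min room temperature · Measured by – Fluo-8 intracellular calcium dye fluorescence, real-time kinetic reads · Benchmarks – vehicle and agonist controls · Replicates – singlicate, one well per test compound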
TAAR1 agonist: human TAAR1 agonism; AID 624467; CHO RD-HGA16 TAAR1, Fluo-8 calcium fluorescence; vehicle wells 0%, saturating PEA agonist 100%; Q96RJ0; activation, % at 3 µM; 360,000 compounds, 0.99% hits;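 active means activation above the mean activation of all test compounds in the run plus 3 SD, cut at about 38% in these data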
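Assay system: CHO-derived RD-HGA16 cells with stable Gα16 and human TAAR1; timing: 17-24 h seeding, 75 min 37 °C dye, 30 min RT; read-out: % activation from peak over basal fluorescence ratio, DMSO-to-PEA scaled; measured by: kinetic Fluo-8 calcium fluorescence; benchmarks: low control DMSO, high control PEA (EC100); doses: 3 µM single concentration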
GPR7 antagonist: antagonists of human GPR7 (neuropeptides B/W receptor 1). P48145. GPR7-expressing cells, fluorescence antagonist assay. inhibition, % at 4.4 µM. 290,000 compounds, 1.1% hits; in the data active means inhibition above about 16%, passing the limit was not always enough;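 further: cells stimulated with the agonist NPW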
CHO parental Ca: counter-screen: ATP calcium response change in parental CHO cells; parental CHO-K1, ATP-induced calcium, Fluo-8 fluorescence; inhibition, % at 5.6 µM; 330,000 compounds, 0.63% hits; AID 463079;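 active means inhibition above that plate's mean sample inhibition plus 3 SD, cut at about 26% in these data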
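Assay system – parental CHO cells · Reagent – ATP stimulus · Detection – intracellular calcium via Fluo-8 no-wash fluorescent dye · Evaluation – percent inhibition of ATP-evoked calcium rise, normalized to controls · Controls – ATP wells versus no-ATP DMSO wells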
TAAR1 ag confirm: human TAAR1 agonism, confirmed. shares compounds with TAAR1 agonist. CHO RD-HGA16 TAAR1, Fluo-8 calcium fluorescence; scaled: DMSO 0%, maximal phenethylamine 100%. activation, % at 3 µM. 2,400 compounds, 82% hits. AID 651783;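 active means activation above a cutoff set at the run's mean compound activation plus 3 SD, cut at about 39% in these data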
Ga16 ag counter: counter-screen for TAAR1 agonists: nonselective agonists in parental cells. shares compounds with TAAR1 agonist. CHO-Ga16 parental, Fluo-8 calcium fluorescence; normalized to maximal ATP response, DMSO zero. activation, % at 3 µM. 2,400 compounds, 50% hits;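 active means activation above the run cutoff, the mean activation over all tested wells plus 3 SD, cut at about 12% in these data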
TAAR1 desens: TAAR1 response desensitization, agonist counter-screen | shares compounds with TAAR1 agonist | CHO RD-HGA16 hTAAR1, Fluo-8 calcium, beta-PEA response inhibition | inhibition, % at 3 µM | 2,400 compounds, 46% hits | AID 651951;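 active means inhibition above the run cutoff, the mean inhibition of all test compounds plus 3 SD, cut at about 49% in these data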;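 further: beta-PEA stimulus applied at its EC80; loss of beta-PEA calcium signal after compound pretreatment read as receptor desensitization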
Ga16 nonsel ant: nonselective Ga16 antagonism, counter-screen; 2,400 compounds, 39% hits; shares compounds with TAAR1 agonist; CHO-Ga16 ATP-induced calcium, Fluo-8 fluorescence; inhibition, % at 3 µM;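 active means inhibition above the plate's mean compound inhibition plus 3 SD, computed per plate, cut at about 22% in these data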
Of the large screens only hits and unclear results are named; the others gave an inactive call (follow-up assays come after a bar, where shown). Shown are actives, neighbours in structure and some others; about 4.5% of the full set was active somewhere.

COC(=O)C1=C(C)N(Cc2ccc(Br)cc2)C(=S)NC1c1cccc(F)c1 (stereo not drawn)	none (no result: OX1R antag-1, OX1R antag-2, GPR7 antagonist, CHO parental Ca)
O=c1cc(C=NNc2ccccc2)[nH]c(=O)[nH]1	none (no result: OX1R antag-1, OX1R antag-2, TAAR1 antagonist, TAAR1 agonist, GPR7 antagonist, CHO parental Ca) | Ga16 ag counter inactive | Ga16 nonsel ant inactive
Cc1ccccc1NC(=O)COC(=O)C1(C)CC1(Cl)Cl (stereo not drawn)	none
CC(=O)c1ccccc1OCCOc1ccccc1C(C)=O	none
CC(C)NC(=S)NC(=O)c1ccc(-c2ccccc2)cc1	TAAR1 agonist 49 | TAAR1 ag confirm inactive | Ga16 ag counter inactive | TAAR1 desens inactive | Ga16 nonsel ant inactive
CC(=O)Nc1ccc(Sc2ncccc2C(=O)Nc2cc(Cl)cc(Cl)c2)cn1	none
COc1cccc(Nc2nc(C(N)c3ccccc3)cs2)n1 (stereo not drawn)	TAAR1 agonist 67.5 (no result: OX1R antag-1, OX1R antag-2, GPR7 antagonist, CHO parental Ca) | TAAR1 ag confirm 65.6 | Ga16 ag counter 11.5 | TAAR1 desens inactive | Ga16 nonsel ant inactive
CN(CC(=O)Nc1cccc(S(=O)(=O)N(C)C)c1)Cc1ccccc1	none
CCCCCCNC(=O)CNC(=S)N(Cc1cccs1)C1CCCCC1	none
CC(C)CC(C(=O)N1CCc2ccccc2C1)N1C(=O)c2ccccc2C1=O (stereo not drawn)	TAAR1 agonist 75, GPR7 antagonist 20 | TAAR1 ag confirm 77 | Ga16 ag counter inactive | TAAR1 desens 65 | Ga16 nonsel ant inactive
COc1ccccc1-c1cc(NC=O)c2ncc(-c3cccc(C(=O)N(C)C)c3)n2c1	none (no result: OX1R antag-1, OX1R antag-2, GPR7 antagonist, CHO parental Ca)
O=C(c1ccccc1)c1ccc(OCC(O)CNCc2ccc(Cl)cc2)cc1 (stereo not drawn)	TAAR1 agonist 49 | TAAR1 ag confirm 48 | Ga16 ag counter 17 | TAAR1 desens inactive | Ga16 nonsel ant 28
CC(C)c1c(C(=O)N/N=C/c2ccsc2)nnn1-c1nonc1N	TAAR1 agonist 105 | TAAR1 ag confirm 124 | Ga16 ag counter 82 | TAAR1 desens inactive | Ga16 nonsel ant inactive
Cc1ccccc1C(=O)OCC(=O)Nc1cccc(S(=O)(=O)N2CCCCC2)c1	none (no result: OX1R antag-1, OX1R antag-2, GPR7 antagonist, CHO parental Ca)
CCOc1ccc(NS(=O)(=O)c2ccc(C(=O)NCC3(N(C)C)CCCCC3)cc2)cc1	TAAR1 agonist 65.6, CHO parental Ca 54.9 (no result: GPR7 antagonist) | TAAR1 ag confirm inactive | Ga16 ag counter inactive | TAAR1 desens inactive | Ga16 nonsel ant 26.8
